# Results of several laboratories.
# Compare with care: the assays were run in different laboratories.
# Target: Calcium/calmodulin-dependent protein kinase type II subunit beta (CAMK2B, Homo sapiens, UniProt Q13554)
Structure (SMILES),effect on,action,method,concentration,endpoint,value
Cc1ncc([N+](=O)[O-])n1C(=NO)c1ccccc1C(F)(F)F,enzyme activity,inhibitor,,10 µM,inhibition,13.6%
O=C1NC(c2ccccn2)Sc2ccccc21 (stereo not drawn),cell-free assay,,competition with immobilised ligand,1 µM,remaining binding,100%
Cc1ccc(NC(=O)c2ccc(C)c(C(F)(F)F)c2)cc1C#Cc1nn(C2CCC(O)CC2)c2ncnc(N)c12 (stereo not drawn),cell-free assay,,,10 µM,remaining signal,85%
COc1ccc(COc2ccc(Cc3cnc(N)nc3N)cc2OC)cc1,cell-free assay,,,0.5 µM,remaining signal,100%
COc1cc2ncnc(Nc3ccc(Oc4ccccc4)cc3C)c2cc1OC,enzyme activity,inhibitor,,1 µM,inhibition,8%
CCN(CC)CCNC(=O)c1c(C)[nH]c(/C=C2\C(=O)Nc3ccc(F)cc32)c1C,enzyme activity,inhibitor,,0.3 µM,inhibition,57%
Cc1ccc(-n2nc(C(C)(C)C)cc2NC(=O)Nc2ccc(OCCN3CCOCC3)c3ccccc23)cc1,enzyme activity,inhibitor,,10 µM,inhibition,22%
O=C(Nc1ccc(Oc2ccc(F)cc2)cc1)N1CCc2ncccc2[C@H]1c1ccc(F)cc1,cell-free assay,,competition with immobilised ligand,1 µM,remaining binding,100%
COc1cccc2c(NCc3ccccc3)nc(-n3c(N)nc4ccccc43)nc12,target engagement in cells,inhibitor,chemoproteomics,20 mM,inhibition,-1.1%
CNC(=O)c1cc(Oc2ccc(NC(=O)Nc3ccc(Cl)c(C(F)(F)F)c3)cc2)ccn1,enzyme activity,inhibitor,,0.3 µM,inhibition,27%
CS(=O)(=O)CCNCc1ccc(-c2ccc3ncnc(Nc4ccc(OCc5cccc(F)c5)c(Cl)c4)c3c2)o1,cell-free assay,,,0.5 µM,remaining signal,93.8%
O=C(NC[C@@H]1[C@H]2CN(C(=O)OCc3cc(C(F)(F)F)cc(C(F)(F)F)c3)C[C@@H]12)c1ccc2[nH]nnc2c1,cell-free assay,,competition with immobilised ligand,1 µM,remaining binding,100%
CC(C)c1ccc(NC(=O)c2cccs2)c(-c2nc3ccccc3[nH]c2=O)c1,enzyme activity,inhibitor,,1 µM,activity vs control,108%
CCCCN(CCCC)C(=O)CN1C[C@@H](c2cc(OC)c3c(c2)OCO3)[C@H](C(=O)O)[C@H]1CC(C)(C)CCC,cell-free assay,,competition with immobilised ligand,1 µM,remaining binding,100%
CCCS(=O)(=O)Nc1ccc(F)c(C(=O)c2c[nH]c3ncc(-c4ccc(Cl)cc4)cc23)c1F,enzyme activity,inhibitor,,1 µM,inhibition,< 10%
COc1cc(-c2cc(-c3ccc(N4CCNCC4)cc3)cnc2C)cc(OC)c1OC,enzyme activity,inhibitor,,1 µM,inhibition,1%
CCC(=O)N[C@@H]1CC[C@H](C(=O)N(C)c2ccc(-c3nc4ccccc4o3)cc2)C1,cell-free assay,,competition with immobilised ligand,1 µM,remaining binding,100%
O=c1cc(-c2cccc3c2Sc2ccccc2S3)oc(N2CCOCC2)c1,enzyme activity,inhibitor,,0.5 µM,remaining activity,106%
Nc1ncnc2occ(-c3ccc(NC(=O)Nc4cc(C(F)(F)F)ccc4F)cc3)c12,enzyme activity,inhibitor,,20 µM,remaining activity,95%
Oc1ccc(-c2nc(-c3ccncc3)c(-c3ccc(F)cc3)[nH]2)cc1,cell-free assay,,,0.5 µM,remaining signal,96.4%
CS(=O)(=O)N1CCCC(NC(=O)[C@H](CCC2CCCCC2)NC(=O)c2ccc(CNc3ncnc4c3nnn4-c3ccccc3)cc2)C1 (stereo partly drawn),cell-free assay,,competition with immobilised ligand,0.1 µM,remaining binding,100%
COc1cc(Nc2c(C#N)cnc3cc(OCCCN4CCN(C)CC4)c(OC)cc23)c(Cl)cc1Cl,cell-free assay,,,0.5 µM,remaining signal,86.2%
Nc1c(C(=O)NCc2ccc(C(=O)NCCCC3CCCCC3)cc2)cnn1-c1ccccc1,cell-free assay,,competition with immobilised ligand,0.1 µM,remaining binding,100%
Cc1ccc(Nc2nccc(N(C)c3ccc4c(C)n(C)nc4c3)n2)cc1S(N)(=O)=O,enzyme activity,inhibitor,,10 µM,inhibition,29%
CCCCNc1ncc2c(-c3ccc(F)cc3)nn(C[C@H]3CC[C@H](N)CC3)c2n1,target engagement in cells,inhibitor,chemoproteomics,20 mM,inhibition,29%
COc1ccc2c(c1)O[C@H](c1ccc(OC)c(OC)c1)C[C@@H]2NC(=O)C1(c2ccc3c(c2)OC(F)(F)O3)CC1,cell-free assay,,competition with immobilised ligand,1 µM,remaining binding,88%
O=c1c2ccccc2[nH]c(=S)n1CCN1CCC(=C(c2ccc(F)cc2)c2ccc(F)cc2)CC1,enzyme activity,inhibitor,,0.5 µM,remaining activity,102%
Cc1sc(C(=O)NC2COC2)cc1-n1cc(NC(=O)Nc2c(F)cccc2Cl)cn1,enzyme activity,inhibitor,,10 µM,remaining activity,100%
CC(C)(O)[C@H]1CC[C@H](Nc2ccc3ncc(-c4cccc(C(F)(F)F)c4)n3n2)CC1,enzyme activity,inhibitor,,1 µM,remaining activity,96.9%
CC(C)(C)c1nc2c(s1)c1nc(N)ncc1c1ccc(NS(=O)(=O)c3c(F)cccc3F)c(F)c12,enzyme activity,inhibitor,radiometric,1 µM,remaining activity,83%
